CHO parental Ca: counter-screen: ATP calcium response change in parental CHO cells; AID 463079; inhibition, % at 5.6 µM; parental CHO-K1, ATP-induced calcium, Fluo-8 fluorescence; actives 0.63% (n = 330,000);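 active = inhibition above that plate's mean sample inhibition plus 3 SD, cut at about 26% in these data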;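 also: 0% = ATP-challenged DMSO wells and 100% = DMSO wells without ATP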
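Material – parental CHO cells · Reagent – ATP stimulus · Compound – single nominal dose of 5.6 µM per compound · Detection – Fluo-8 fluorescence · Read-out basis – percent inhibition of calcium signal · Controls – ATP-challenged DMSO wells low, unchallenged DMSO wells high · Repeats – no replicates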
OX1R antag-1: OX1R (human) antagonism; O43613; OX1R-expressing cells, FRET antagonist read-out; inhibition, % at 6.6 µM; actives 1.8% (n = 330,000); in the data active = inhibition mostly above about 38%, no sharp cut-off; inactive = mostly below about 40%;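 also: 0% = agonist challenge alone and 100% = reference antagonist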
Target sequence (O43613 whole entry, looked up): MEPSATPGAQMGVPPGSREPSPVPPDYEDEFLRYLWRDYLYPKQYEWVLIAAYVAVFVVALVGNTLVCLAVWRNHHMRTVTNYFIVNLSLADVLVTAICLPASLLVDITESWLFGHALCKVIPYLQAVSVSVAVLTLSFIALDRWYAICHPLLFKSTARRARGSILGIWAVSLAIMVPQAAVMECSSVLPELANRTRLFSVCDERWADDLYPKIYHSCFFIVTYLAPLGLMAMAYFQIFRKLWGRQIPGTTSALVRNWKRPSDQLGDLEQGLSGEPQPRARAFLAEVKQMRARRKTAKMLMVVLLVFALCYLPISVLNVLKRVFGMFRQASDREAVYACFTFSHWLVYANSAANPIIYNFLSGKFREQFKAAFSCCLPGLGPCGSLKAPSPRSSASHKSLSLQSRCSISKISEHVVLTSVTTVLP
OX1R antag-2: blocks the human orexin 1 receptor; O43613; CHO/OX1R cells, Fluo-8 calcium fluorescence, orexin A; inhibition, % at 5 µM; actives 0.43% (n = 330,000); AID 434989;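 active = inhibition above its plate's threshold, mean inhibition of all tested compounds on the plate plus 3 SD, cut at about 37% in these data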;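 also: 0% = orexin A challenge wells and 100% = SB-334867-A antagonist wells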
TAAR1 antag: human TAAR1 antagonism. Q96RJ0. CHO RD-HGA16 TAAR1, Fluo-8 calcium fluorescence, antagonist. inhibition, % at 3 µM. actives 1.5% (n = 360,000). AID 624466;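 active = inhibition above a per-plate cutoff, the mean inhibition of test compounds on that plate plus 3 SD, cut at about 49% in these data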;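 also: 0% = DMSO plus EC80 beta-PEA response and 100% = DMSO alone without agonist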
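Material: RD-HGA16 CHO cells with stable hTAAR1 and Gα16; Dosing: single nominal final test compound concentration of 3 µM; Schedule: seeding 17-24 h prior, 75-min 37 °C, 30-min RT dye loading; Detection: kinetic Fluo-8 calcium fluorescence measurement; Measure: % inhibition from peak post-agonist over basal fluorescence ratio; Benchmarks: vehicle and agonist controls.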
GPR7 antag: human neuropeptides B/W receptor 1 antagonism. AID 1861. inhibition, % at 4.4 µM. actives 1.1% (n = 290,000). GPR7-expressing cells, fluorescence antagonist assay; in the data active = inhibition above about 16%, passing the limit was not always enough;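 also: cells stimulated with the agonist NPW; 0% = agonist with vehicle and 100% = vehicle without agonist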
TAAR1 ag: agonists of human TAAR1; Q96RJ0; CHO RD-HGA16 TAAR1, Fluo-8 calcium fluorescence; vehicle wells 0%, saturating PEA agonist 100%; activation, % at 3 µM; actives 0.99% (n = 360,000); AID 624467;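 active = activation above the mean activation of all test compounds in the run plus 3 SD, cut at about 38% in these data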
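test system = CHO RD-HGA16 cells carrying human TAAR1 plus Gα16 | schedule = 17-24 h seeding, 75 min 37 °C dye, 30 min RT | compound dosing = 3 µM single concentration | control set = DMSO and PEA EC100 | replicates = n 1 | signal = Fluo-8 fluorescence, 5 s baseline then 140 s kinetic read | measure = percent activation vs PEA EC100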
Numbers without * were called inactive; nt = no result given. Sampled rows, rich in hits. Any-hit rate of the full collection: about 4.6%.

SMILES	CHO parental Ca	OX1R antag-1	OX1R antag-2	TAAR1 antag	GPR7 antag	TAAR1 ag
CC(C)c1cccc(-c2ccc3c(c2)S(=O)(=O)c2cccc(C(=O)NCc4ccccc4Cl)c2C3=O)c1	-17	5	-9	nt	nt	nt
COc1cc(/C=N/N2C(=O)CSC2=S)cc(Br)c1O	nt	nt	nt	32	-3	62*
CC(=O)c1c2c3c(c(Br)ccc3n(C)c1=O)C(=O)c1ccccc1-2	-18	56*	-4	-3	8	4
Cc1ccccc1-n1c(SCc2csc(Nc3ccccc3)n2)nnc1-c1cccnc1	-18	69*	2	2	-8	2
O=[N+]([O-])c1cccc(COc2ccc(CO)cc2)c1	nt	nt	nt	0	nt	0
COc1ccccc1C(=O)Oc1ccc2ccc(=O)oc2c1	-12	14	-19	-7	-9	0
C/C(=N\OCC(=O)Nc1ccc(F)c(F)c1F)c1cc2ccccc2o1	-15	65*	-1	3	2	-1
COc1ccc(CC(=O)Nc2ccc(-c3nnc(-c4ccccc4)o3)cc2)cc1OC	-11	10	-7	nt	-1	nt
CCCC(c1nnnn1Cc1ccc(F)cc1)N1CCN(C2CCCCC2)CC1 (stereo not given)	-28	17	-33	5	33*	8
Cc1ccc2[nH]c(-c3ccccc3)c(CN3CCOCC3)c(=O)c2c1	-15	24	-4	-10	-3	7
O=S(=O)(c1cccs1)N1CCN(c2ccccc2Cl)CC1	-7	9	2	-18	-7	0
COCCNC(=S)N(C)[C@H]1C[C@H]2c3[nH]c4cccc(-c5ccccc5)c4c3CCN2C(=O)[C@H]1[C@H](C)O	nt	nt	nt	-7	nt	1
COc1ccc(NC(=O)Cc2csc(NC(=O)Nc3ccccc3OC)n2)cc1	nt	nt	nt	49*	nt	30
O=C(c1ccc([N+](=O)[O-])cc1[N+](=O)[O-])N1CCN(C(=O)C2CCCO2)CC1 (stereo not given)	-4	34*	-6	8	nt	6
O=C(N/C(=C/c1ccc([N+](=O)[O-])cc1)C(=O)N1CCOCC1)c1ccco1	-2	74*	-12	-29	4	0
O=C(Cn1cnc2c(cnn2-c2ccccc2)c1=O)N1CCCc2ccccc21	-16	29	-20	15	1	6
O=C(CSc1nnc(CNc2ccc(F)cc2)n1Cc1ccccc1)N1CCOCC1	-14	21	-31	-9	3	7
Cc1cccc(C=Nc2ccc3c4c(cccc24)CC3)c1O	39*	17	54*	0	-5	7
COc1ccccc1N1C(=O)c2cccc3c(N(C)CCO)ccc(c23)C1=O	8	4	4	8	-11	22
COc1ccc(OC)c(N(CC(=O)NC2CC3CCC2C3)S(=O)(=O)c2ccccc2)c1 (stereo not given)	-40	46*	-41	-22	20	6
CCOC(=O)[C@]12CCCC=C1N(Cc1cccc3ccccc13)C(=O)[C@H](CC(=O)N1CCC(c3ccccc3)CC1)C2	nt	nt	nt	-10	nt	0
Clc1ccc(-c2noc(CN3CCCC3)n2)cc1	-17	10	-18	0	-3	18
COc1cccc(/C=N/NC(=O)c2cc3c(OC)ccc(OC)c3[nH]2)c1O	-1	48*	-2	20	7	11
COC(=O)Cn1c(=NC(=O)c2cccc(OC)c2)sc2cc(OC)ccc21	1	7	-12	49*	-9	6
O=C(/C=C/c1ccc([N+](=O)[O-])cc1)OCC(=O)N1CCCC1	-17	45*	-14	-20	nt	3
SMILES	CHO parental Ca	OX1R antag-1	OX1R antag-2	TAAR1 antag	GPR7 antag	TAAR1 ag
N=C1C2=C3Sc4ccccc4N3CCCC2=NN1c1cccc(S(=O)(=O)O)c1	20	21	-5	-19	-9	0
COc1cc(NC(=O)C2CCN(S(=O)(=O)c3cccs3)CC2)cc(OC)c1	-2	51*	17	-3	nt	3
CCOC(=O)C(=NO)C1=CSC2=NNC(C)(C)N12	nt	nt	nt	-20	nt	5
O=C(NCc1ccccc1)c1ccc(Br)o1	-7	-3	-5	-2	11	15
CCn1nc(C)cc1C(=O)N1CCc2c([nH]c3ccccc23)C1c1cc(F)ccc1F (stereo not given)	-22	17	-21	29	19*	4
C[C@@H](C(=O)Nc1ccc2ccccc2c1)[C@H]1C[C@]1(C)[C@H](NC(=O)OCc1ccccc1)c1ccccc1	-19	13	-53	8	0	2
Cc1nccc(-c2cccc(N/N=C(\C#N)C(=O)c3ccccc3)c2)n1	7	69	-15	-21	-25	3
CCOC(=O)c1c(C)[nH]c(C)c1S(=O)(=O)NCc1ccccc1OCC	-3	62*	14	-17	-9	2
O=C(CCCNS(=O)(=O)c1cccc2nsnc12)NC1CCCCC1	-12	80*	-20	8	4	1
CC(CCc1ccccc1)NC(=O)CC(C)c1ccccc1 (stereo not given)	-13	5	-19	-24	-5	0
O=C(c1ccco1)N1CCN(C/C=C/c2ccccc2)CC1	-15	13	-17	-10	-10	5
Cc1cc(C)c(S(=O)(=O)N(CC(=O)N2CCCC2)C2CCCCC2)c(C)c1	-16	23	-18	-1	16*	3
O=C(COC(=O)c1ccccc1C(=O)OCC(=O)NCCc1c[nH]c2ccccc12)NCCc1c[nH]c2ccccc12	29	68*	58*	76*	nt	34
CN1C(=O)[C@@]2(O[C@H]3C=CC=CN3C3=C2C(=O)CCC3)c2cc([N+](=O)[O-])ccc21	nt	nt	nt	1	nt	0
O=C(COc1ccccc1)NNC(=O)COc1ccc([N+](=O)[O-])cc1	-3	12	9	12	-8	0
Cc1ccc(CNCc2cc(Cl)ccc2O)cc1	-19	20	-5	8	nt	38*
CCOCCCNS(=O)(=O)c1ccccc1	-5	10	-9	9	2	3
O=C(CSCc1cccc(Br)c1)N/N=C/c1ccc2c(c1)OCO2	16	63*	12	2	7	11
COc1c(C)cc(C(=O)C2CCCN(C(=O)/C=C/c3ccccn3)C2)cc1C (stereo not given)	-10	25	-34	-27	-5	0
CCCCOCCCNC(=O)C[C@H]1C[C@@]2(C(=O)OC)C(=C[C@H](C(C)(C)C)O[C@@H]2C)N(Cc2ccccc2)C1=O	nt	nt	nt	-21	nt	-2
CCN1C(=O)[C@H]2[C@@H](c3ccc(C)cc3)N3C(=O)N(c4cccc(F)c4)C(=O)[C@@]3(Cc3ccc(Cl)cc3)[C@H]2C1=O	-9	56*	-6	6	nt	6
Cc1cc(C(=O)N2CCCC(C)(C(=O)NS(=O)(=O)C3CC3)C2)nn1C(C)(C)C (stereo not given)	nt	nt	nt	-18	nt	1
CCC(C(=O)Nc1ccncc1)c1ccccc1 (stereo not given)	-2	16	2	-2	-11	6
COCCN(CCOC)C(=O)COC(=O)c1cc([N+](=O)[O-])ccc1Cl	-11	48*	-4	-27	-12	1
